pIC50: −log10 of the molar value.
Experiments:
[1] = biological target: PI3-kinase p110-alpha/p85-alpha (Homo sapiens) (UniProt P27986+P42336); assay: Inhibition of recombinant human full length N-terminal His-tagged/untagged p110alpha/p85alpha expressed in baculovirus expression system at 500 nM using PIP2 as substrate after 1 hr by Kinase-Glo reagent-based assay relative to control
Ramos [2] = assay: Antiproliferative activity against human Ramos cells at 5 uM after 72 hrs by MTT assay relative to control; assay type: functional
Outline: (§1)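 HCT116 cells were grown in DMEM and Ramos cells in RPMI 1640, each with 10% FBS and penicillin/streptomycin, at 37 °C in 5% CO2. Log-phase cells were seeded at 10000-15000 per well and dosed after 24 h at 5 or 0.5 μM for 72 h. MTT was added for 1-3 h, followed by 20% SDS overnight, and A570 was read. Percent inhibition is relative to untreated control, as the mean of at least two experiments.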

Ramos [3] = assay: Antiproliferative activity against human Ramos cells at 0.5 uM after 72 hrs by MTT assay relative to control; assay type: functional; outline: as §1
[4] = biological target: Serine/threonine-protein kinase mTOR (Homo sapiens, UniProt P42345); assay: Inhibition of recombinant N-terminal FLAG-tagged human mTOR (1362 to end residues) at 500 nM using ULight-4E-BP1 (Thr37/46) peptide as substrate after 1 hr by fluorescence assay relative to control
Raji = assay: Antiproliferative activity against human Raji cells after 72 hrs by MTT assay; assay type: functional, cell-based
Outline: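 Log-phase cells were plated at 10000-15000 per well and exposed to serial concentrations after 24 h for 72 h. Read-out was MTT for 1-3 h, then 20% SDS overnight and absorbance at 570 nm. IC50 was calculated from growth versus untreated control, as mean ± SEM of at least three independent experiments.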

MCF7 = assay: Antiproliferative activity against human MCF7 cells after 72 hrs by MTT assay; assay type: functional, cell-based; conditions: MCF7, 72 h
HCT-116 [5] = assay: Antiproliferative activity against human HCT116 cells after 72 hrs by MTT assay; assay type: functional, cell-based; conditions: HCT-116, 72 h
HCT-116 [6] = assay: Antiproliferative activity against human HCT116 cells at 5 uM after 72 hrs by MTT assay relative to control; assay type: functional; conditions: HCT-116, 72 h; outline: as §1
HCT-116 [7] = assay: Antiproliferative activity against human HCT116 cells at 0.5 uM after 72 hrs by MTT assay relative to control; assay type: functional; conditions: HCT-116, 72 h; outline: as §1
MM1.S = assay: Antiproliferative activity against human MM1S cells after 72 hrs by MTT assay; assay type: functional, cell-based
MV4-11 = assay: Antiproliferative activity against human MV4-11 cells after 72 hrs by MTT assay; assay type: functional, cell-based; conditions: MV4-11, 72 h
OCI-AML-3 = assay: Antiproliferative activity against human OCI-AML3 cells after 72 hrs by MTT assay; assay type: functional, cell-based; conditions: OCI-AML-3, 72 h
OCI-AML2 = assay: Antiproliferative activity against human OCI-AML2 cells after 72 hrs by MTT assay; assay type: functional, cell-based; conditions: OCI-AML2, 72 h

Row | Compound | inhibition [1] [%] | inhibition [4] [%] | pIC50 (Raji) | pIC50 (MCF7) | pIC50 (HCT-116 [5]) | pIC50 (MM1.S) | pIC50 (MV4-11) | pIC50 (OCI-AML-3) | pIC50 (OCI-AML2) | inhibition at 5 µM (Ramos [2]) [%] | inhibition at 0.5 µM (Ramos [3]) [%] | inhibition at 5 µM (HCT-116 [6]) [%] | inhibition at 0.5 µM (HCT-116 [7]) [%]
1 | O=C(CCCCCCn1ncc2c(N3CCOCC3)nc(N3CCOCC3)nc21)NO | 4.5 | 2.2 | 6.80 | 6.43 | 7.05 | 6.72 |  |  |  | 97.4 | 91 | 95.2 | 92.9
2 | COc1ccc(-c2nc(N3CCOCC3)c3cnn(CCCCCCC(=O)NO)c3n2)cn1 | 3.3 | 58 | 7.35 | 6.43 | 7.17 | < 6.30 |  |  |  |  |  |  | 
3 | O=C(CCCCCn1ncc2c(N3CCOCC3)nc(N3CCOCC3)nc21)NO | 1 | -4.2 |  |  |  |  |  |  |  | 94.6 | 69.2 | 92.1 | 62.4
4 | Cc1ccc(NC(=O)Nc2ccc(-c3nc(N4CCOCC4)c4cnn(CCCCCCC(=O)NO)c4n3)cc2)cc1 |  |  | 7.66 |  | 7.58 | 7.61 |  |  |  |  |  |  | 
5 | O=C(CCCCCCn1ncc2c(N3CCOCC3)nc(-c3cc[nH]c3)nc21)NO | -3.8 | 85 | 7.82 | 6.74 | 6.97 | 7.28 |  |  |  |  |  |  | 
6 | CN1CCN(c2nc(N3CCOCC3)c3cnn(CCCCCC(=O)NO)c3n2)CC1 | 1.5 | -1.7 |  |  |  |  |  |  |  | 99.5 | 91.2 | 56.9 | 10.2
7 | O=C(CCCCCCCn1ncc2c(N3CCOCC3)nc(N3CCOCC3)nc21)NO | -1.2 | 4.4 |  |  |  |  |  |  |  | 99.1 | 26.9 | 71.8 | 13.8
8 | O=C(CCn1ncc2c(N3CCOCC3)nc(N3CCOCC3)nc21)NO | 11 | -5 |  |  |  |  |  |  |  | 15.7 | 8.5 | 22.4 | 6.3
9 | O=C(/C=C/c1ccc(Cn2ncc3c(N4CCOCC4)nc(N4CCOCC4)nc32)cc1)NO | -3 | -5.4 |  |  |  |  |  |  |  | 98.2 | 16.8 | 59.5 | 12
10 | O=C(CCCCCCn1ncc2c(N3CCOCC3)nc(-c3ccsc3)nc21)NO | 9.7 | 55 | 7.84 | 6.69 | 7.14 | 7.45 |  |  |  |  |  |  | 
11 | O=C(CCCCCCn1ncc2c(N3CCOCC3)nc(-c3ccoc3)nc21)NO | 8.4 | 35 | 8.11 | 6.81 | 7.46 | 7.81 |  |  |  |  |  |  | 
12 | Nc1ccc(-c2nc(N3CCOCC3)c3cnn(CCCCCCC(=O)NO)c3n2)cn1 | 1.9 | 35 | 8.15 | 6.79 | 7.21 | 8.08 |  |  |  |  |  |  | 
13 | Nc1ncc(-c2nc(N3CCOCC3)c3cnn(CCCCCCC(=O)NO)c3n2)cn1 | 1.2 | 40 | 7.50 | 6.66 | 6.79 | 7.49 |  |  |  |  |  |  | 
14 | COc1cccc(NC(=O)Nc2ccc(-c3nc(N4CCOCC4)c4cnn(CCCCCCC(=O)NO)c4n3)cc2)c1 |  |  | 6.61 |  | < 6.30 | 6.33 |  |  |  |  |  |  | 
15 | O=C(CCCCCCn1ncc2c(N3CCOCC3)nc(-c3ccc(NC(=O)Nc4ncc(Br)cn4)cc3)nc21)NO |  |  | 7.22 |  | 6.84 | 7.19 |  |  |  |  |  |  | 
16 | CN1CCN(c2nc(N3CCOCC3)c3cnn(CCCCCCC(=O)NO)c3n2)CC1 | -6.2 | -0.4 |  |  |  |  |  |  |  | 99.5 | 90.1 | 80.3 | 59.9
17 | O=C(Cn1ncc2c(N3CCOCC3)nc(N3CCOCC3)nc21)NO | 5.9 |  |  |  |  |  |  |  |  | 12.4 | 1.1 | 18.1 | 3.5
18 | O=C(CCCCCCn1ncc2c(N3CCOCC3)nc(-c3cccnc3)nc21)NO | -0.1 | 17 | < 6.30 | < 6.30 | 6.53 | < 6.30 |  |  |  |  |  |  | 
19 | O=C(CCCCn1ncc2c(N3CCOCC3)nc(N3CCOCC3)nc21)NO | 15 | -5.4 |  |  |  |  |  |  |  | 60.2 | 33.3 | 55.8 | 22.6
20 | Cc1cccnc1NC(=O)Nc1ccc(-c2nc(N3CCOCC3)c3cnn(CCCCCCC(=O)NO)c3n2)cc1 |  |  | 7.72 |  | 7.61 | 7.69 |  |  |  |  |  |  | 
21 | CS(=O)(=O)c1ccc(-c2nc(N3CCOCC3)c3cnn(CCCCCCC(=O)NO)c3n2)cc1 | 31 | 64 | 6.95 | < 6.30 | 7.12 | 6.77 |  |  |  |  |  |  | 
22 | O=C(CCCn1ncc2c(N3CCOCC3)nc(N3CCOCC3)nc21)NO | 17 | 21 |  |  |  |  |  |  |  | 39.6 | 20.5 | 30.1 | 15.7

Further lines, with some results ahead:

Row | inhibition [1] [%] | inhibition [4] [%] | pIC50 (Raji) | pIC50 (MCF7) | pIC50 (HCT-116 [5]) | pIC50 (MM1.S) | pIC50 (MV4-11) | pIC50 (OCI-AML-3) | pIC50 (OCI-AML2) | Compound | inhibition at 5 µM (Ramos [2]) [%] | inhibition at 0.5 µM (Ramos [3]) [%] | inhibition at 5 µM (HCT-116 [6]) [%] | inhibition at 0.5 µM (HCT-116 [7]) [%]
23 |  |  | 6.83 |  | 7.17 | 7.41 | 7.86 | 7.82 | 7.77 | O=C(CCCCCCn1ncc2c(N3CCOCC3)nc(-c3ccc(NC(=O)N4CCSCC4)cc3)nc21)NO |  |  |  | 
24 |  |  | 7.37 |  | 6.98 | 7.08 |  |  |  | CCCNC(=O)Nc1ccc(-c2nc(N3CCOCC3)c3cnn(CCCCCCC(=O)NO)c3n2)cc1 |  |  |  | 
25 |  |  | 7.72 |  | 7.47 | 7.82 | 7.74 | 8.06 | 8.01 | CCCCNC(=O)Nc1ccc(-c2nc(N3CCOCC3)c3cnn(CCCCCCC(=O)NO)c3n2)cc1 |  |  |  | 
26 |  |  | 8.46 |  | 7.29 | 7.87 |  |  |  | CNC(=O)Nc1ccc(-c2nc(N3CCOCC3)c3cnn(CCCCCCC(=O)NO)c3n2)cc1 |  |  |  | 
27 |  |  | 7.71 |  | 7.21 | 7.93 | 7.98 | 7.79 | 7.73 | CCNC(=O)Nc1ccc(-c2nc(N3CCOCC3)c3cnn(CCCCCCC(=O)NO)c3n2)cc1 |  |  |  | 
28 |  |  | 7.21 |  | 7.24 | 7.22 |  |  |  | O=C(CCCCCCn1ncc2c(N3CCOCC3)nc(-c3ccc(NC(=O)NCCO)cc3)nc21)NO |  |  |  | 
29 |  |  | 6.82 |  | 6.36 | 6.52 |  |  |  | CC(O)CNC(=O)Nc1ccc(-c2nc(N3CCOCC3)c3cnn(CCCCCCC(=O)NO)c3n2)cc1 (stereo unspecified) |  |  |  | 
30 |  |  | 7.84 |  | 7.00 | 7.56 | 7.90 | 7.52 | 7.54 | O=C(CCCCCCn1ncc2c(N3CCOCC3)nc(-c3ccc(NC(=O)N4CCOCC4)cc3)nc21)NO |  |  |  | 
31 |  |  | 6.90 |  | 6.96 | 6.90 | 7.58 | 7.40 | 7.48 | O=C(CCCCCCn1ncc2c(N3CCOCC3)nc(-c3ccc(NC(=O)N4CCNCC4)cc3)nc21)NO |  |  |  | 
32 | -1 | 38 | 7.53 | 7.15 | 7.42 | 6.45 |  |  |  | COc1ccc(-c2nc(N3CCOCC3)c3cnn(CCCCCCC(=O)NO)c3n2)cc1 |  |  |  | 

From ChEMBL document CHEMBL4411315, “Discovery of Novel Dual Histone Deacetylase and Mammalian Target of Rapamycin Target Inhibitors as a Promising Strategy for Cancer Therapy” (J Med Chem, 2019)
